High-throughput results deposited in PubChem BioAssay by Johns Hopkins Ion Channel Center.
The list is not random: actives were taken first. Their share in the collection is about 3.5%.
MrgX1 antag: human MrgX1 receptor antagonism, primary screen; Q96LB2; MRGX1-HEK293 calcium flux, Fluo-4, BAM8-22 antagonism; stronger effect = lower value; B-score at 10 µM; hit rate 1.3% among 310,000; AID 588676;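 active means calcium-response B-score plate-corrected more than 3 library SD below zero, starting fluorescence within 5 deviations, no agonist response on first addition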;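 further: peak minus trough fluorescence over baseline after final BAM8-22 challenge near maximal dose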
Target sequence (Q96LB2 whole entry, looked up): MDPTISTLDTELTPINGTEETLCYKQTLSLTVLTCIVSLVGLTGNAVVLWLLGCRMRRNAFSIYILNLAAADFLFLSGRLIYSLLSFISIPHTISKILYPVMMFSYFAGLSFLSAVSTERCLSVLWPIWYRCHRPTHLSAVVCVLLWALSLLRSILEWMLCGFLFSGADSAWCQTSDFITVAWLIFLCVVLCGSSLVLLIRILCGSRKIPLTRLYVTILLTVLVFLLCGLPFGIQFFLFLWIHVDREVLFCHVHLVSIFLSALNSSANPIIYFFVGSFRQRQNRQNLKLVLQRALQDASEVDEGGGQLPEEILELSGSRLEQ
MrgX1 ag: agonists of human MrgX1 receptor | Q96LB2 | MrgX1-HEK293 cells, Fluo-4 calcium fluorescence, agonist mode; stronger effect = higher value | B-score at 10 µM | hit rate 0.44% among 310,000;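 active means calcium response B-score plate-corrected fluorescence ratio at least 3 library SD, with starting fluorescence B-score inside 5 SD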
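System – MrgX1-expressing HEK293 cells · Incubation – cells plated overnight, dye loaded 0.5 h 37 °C, 0.5 h room temperature · Technique – kinetic Fluo-4 NW fluorescence of intracellular calcium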
RGS4 pot: potentiators or activators of RGS4; HEK293 M3R/inducible RGS4, carbachol calcium flux Fluo4; stronger effect = lower value; B-score at 10 µM; hit rate 0.92% among 310,000;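 active means B-score of the integrated calcium signal more than 4 SD below the library mean, with starting fluorescence not abnormally high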;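 further: negative B-score means reduced calcium response which marks RGS4 activation or potentiation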
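Assay system: HEK293 FlpIn-TREx cells, stable M3R, doxycycline-inducible RGS4 / Probe or stimulus: carbachol, ECmax concentration / Times: overnight RGS4 induction, 30 min dye load 37 °C, 20 min compound RT / Signal: kinetic calcium fluorescence imaging with Fluo4-AM dye, 2 µM / Measure: Agonist-evoked peak-minus-minimum fluorescence over baseline, integrated ratio, B score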
RGS4 inh: human RGS4 inhibition. HEK293 M3R/RGS4 inducible, Fluo-4 calcium flux; stronger effect = higher value; triggered by carbachol at its EC20. B-score at 10 µM. hit rate 0.45% among 310,000;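 active means B-score, a plate-corrected calcium signal, over three deviations above library mean, with baseline fluorescence within five deviations of library mean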;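 further: RGS4 expression induced by doxycycline in cells with stable M3 receptor; B-score is computed from the integrated fluorescence ratio over baseline after carbachol; higher B-score means a larger calcium signal and so more RGS4 inhibition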
Target sequence (P49798 whole entry, looked up): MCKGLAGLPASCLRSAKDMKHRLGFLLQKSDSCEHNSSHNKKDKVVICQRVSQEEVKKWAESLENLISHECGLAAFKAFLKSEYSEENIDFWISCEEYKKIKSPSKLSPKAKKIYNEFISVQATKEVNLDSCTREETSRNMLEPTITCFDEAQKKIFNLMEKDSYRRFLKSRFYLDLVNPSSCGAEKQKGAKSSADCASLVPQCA
MrgX1 PAM: human MrgX1 positive allosteric modulation, primary screen; hit rate 0.63% among 310,000; B-score at 10 µM; MrgX1-HEK293, Fluo-4 calcium flux, FDSS; stronger effect = higher value; Q96LB2; AID 588675;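 active means plate-corrected calcium response at least 3 library SD above typical, normal starting fluorescence, not activating the receptor alone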;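 further: compound read alongside a low EC10 to EC30 dose of BAM8-22 agonist; peak minus trough fluorescence over baseline measured at the second addition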
MrgX1 ant reconf: reconfirmed antagonist of human MrgX1 receptor signaling | shares compounds with MrgX1 antag | MrgX1-HEK293, BAM8-22 calcium flux, Fluo-4; stronger effect = lower value | remaining BAM8-22 calcium response % of control (stronger effect = lower value), % at 10 µM | hit rate 19% among 2,300;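 active means remaining agonist calcium response no higher than 100% minus 3 SD of agonist-only control wells, with starting fluorescence near control levels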;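 further: agonist BAM8-22 given at a near maximal EC90 to ECmax level; peak minus minimum fluorescence divided by baseline after agonist addition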
HEK293 Ca flux: counter-screen for MrgX1 antagonists: effect in parental HEK293 cells; shares compounds with MrgX1 antag; fluorescence ratio F(max-min)/F0 at 10 µM; hit rate 2% among 4,000; Fluo-4 calcium fluorescence, FDSS;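 active means duplicate-averaged calcium fluorescence ratio at least three times the standard deviation of buffer wells, a nonspecific response in parental cells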
HEK293 Ca counter: MrgX1 allosteric activator counter-screen hit in parental HEK293 cells. shares compounds with MrgX1 antag. parental HEK293 calcium flux, Fluo-4 fluorescence ratio; stronger effect = higher value. fluorescence ratio F(max-min)/F0 at 10 µM. hit rate 0.4% among 4,000. AID 624114;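 active means calcium fluorescence ratio, averaged over duplicates, at least 3 SD of the buffer-well ratio, meaning a nonspecific response in receptor-free cells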;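 further: untransfected parental HEK293 lacking MrgX1 used as counterscreen for MrgX1 allosteric activators; fluorescence change taken during the second addition on a kinetic imager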
HEK293 Ca cntr2: counter-screen for MrgX1 activators: effect in parental HEK293 cells; fluorescence ratio F(max-min)/F0 at 10 µM; hit rate 8.7% among 4,000; Fluo-4 calcium fluorescence (FDSS); stronger effect = higher value; AID 624115; shares compounds with MrgX1 antag;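 active means calcium fluorescence ratio at least three times the spread of buffer wells, meaning a non-specific response in parental cells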
Of the large screens only hits and unclear results are named; the others gave an inactive call (follow-up assays come after a bar, where shown).

Cc1cc(C)n(CC(=O)N/N=C/c2ccc([N+](=O)[O-])s2)n1	none
CCOC(=O)c1ccc(NC(=O)CN2CCN(C(=O)C3CCCO3)CC2)cc1 (centres undefined)	MrgX1 antag -6.3 | MrgX1 ant reconf inactive | HEK293 Ca flux inactive | HEK293 Ca counter inactive | HEK293 Ca cntr2 inactive
O=C(CSc1nnc(CNC(=O)c2ccccc2)o1)Nc1ccc2c(c1)OCCO2	MrgX1 antag -5.6 | MrgX1 ant reconf inactive | HEK293 Ca flux inactive | HEK293 Ca counter inactive | HEK293 Ca cntr2 inactive
CCOC(=O)N1CCN(C(=S)NCCOC)CC1	none
COc1ccc(CCNC(=O)C2c3ccccc3C(=O)N2CCC(C)C)cc1OC (centres undefined)	none
COc1ccc(OC)c(CN2CCN(C(=O)c3cccc(S(=O)(=O)Nc4ccccc4OC)c3)CC2)c1	none
Cc1ccc(NC(=O)C2(c3cccs3)CCOCC2)cc1C	MrgX1 antag -4.8 | MrgX1 ant reconf inactive | HEK293 Ca flux inactive | HEK293 Ca counter inactive | HEK293 Ca cntr2 inactive
Cc1ccc(NC(=O)Cc2ccc(-c3ccccc3)cc2)nc1	MrgX1 antag -8.1 | MrgX1 ant reconf inactive | HEK293 Ca flux inactive | HEK293 Ca counter inactive | HEK293 Ca cntr2 inactive
CCCn1cc(CN2CCC(n3nccc3NC(=O)C(OC)c3ccccc3)CC2)c(C)n1 (centres undefined)	none
CN(C)CCCNS(=O)(=O)c1ccc(N2CCC(c3ccc(Cl)cc3)=N2)cc1	MrgX1 antag -14 | MrgX1 ant reconf 60% | HEK293 Ca flux inactive | HEK293 Ca counter inactive | HEK293 Ca cntr2 inactive
O=C(NCCC(=O)N1CCC2(CC1)NCCc1[nH]cnc12)c1ccc(Br)cc1	none
Cc1ccc(-c2noc(C3CCN(C(=O)Nc4ccc(C#N)cc4)CC3)n2)o1	MrgX1 antag -4.6 | MrgX1 ant reconf 76% | HEK293 Ca flux inactive | HEK293 Ca counter inactive | HEK293 Ca cntr2 inactive
CCOc1ccc(CCNC(=O)c2cc(C)nc3ccccc23)cc1OCC	none
c1ccc(Cn2nnc3ccccc32)cc1	none
Cc1nnc(C)n1/N=C/c1cccnc1	MrgX1 antag -7.14 | MrgX1 ant reconf inactive | HEK293 Ca flux inactive | HEK293 Ca counter inactive | HEK293 Ca cntr2 inactive
CCN(CC(=O)Nc1c(F)cccc1F)C(=O)C1CCN(c2ncnc3sc(C)c(C)c23)CC1	MrgX1 antag -8.2 | MrgX1 ant reconf inactive | HEK293 Ca flux inactive | HEK293 Ca counter inactive | HEK293 Ca cntr2 inactive
COCc1nc(-c2ccc(-c3ccc(OC)cc3)nc2OC)no1	MrgX1 antag -11 | MrgX1 ant reconf inactive | HEK293 Ca flux inactive | HEK293 Ca counter inactive | HEK293 Ca cntr2 inactive
C[C@@]12C(=O)N(c3ccc(F)cc3)C(=O)N1[C@@H]1c3ccccc3OC[C@@H]1[C@H]2c1ccccc1	none
CCn1c(=NC(=O)CN2C(=O)CCC2=O)sc2c(OC)ccc(OC)c21	MrgX1 antag -8.2 | MrgX1 ant reconf inactive | HEK293 Ca flux inactive | HEK293 Ca counter inactive | HEK293 Ca cntr2 inactive
Cc1[nH]c2ccc(C(=O)O)cc2c1C	MrgX1 antag -8.6 | MrgX1 ant reconf inactive | HEK293 Ca flux inactive | HEK293 Ca counter inactive | HEK293 Ca cntr2 inactive
COc1ccc(N2CCN(C(=O)Cn3nnc(-c4ccc(OC)c(OC)c4)n3)CC2)cc1	none
CC1CC(=O)c2cnc(NCc3ccco3)nc2C1 (centres undefined)	MrgX1 antag -7.24 | MrgX1 ant reconf inactive | HEK293 Ca flux inactive | HEK293 Ca counter inactive | HEK293 Ca cntr2 inactive
Cc1ccc(Cl)cc1N1CCN(C(=O)c2cc3c(=O)[nH]c4ccccc4c3n2C)CC1	MrgX1 antag -14 | MrgX1 ant reconf 36% | HEK293 Ca flux inactive | HEK293 Ca counter inactive | HEK293 Ca cntr2 inactive
